An excerpt weighted towards active compounds, which were near 2.6% of everything screened.
Calb FLC – affects C. albicans growth with fluconazole. C. albicans CaCi-2 (fluconazole-resistant clinical isolate) + fluconazole, Alamar Blue growth, 48 h. growth inhibition, % (concentration not given with the values). 300,000 compounds, 0.57% hits. AID 1979;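 active = growth inhibition above about 58% in most replicates, limit read from the data, passing the limit was not always enough; inconclusive = exactly half the replicates above a set limit; inactive = most replicates below a set limit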;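 note: all wells also contain fluconazole at 8 µg/ml as a sub-toxic cotreatment; 0% = median of DMSO wells and 100% = median of geldanamycin control wells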
ARFGAP1 inhibitor – inhibits rat ARF GTPase activating protein 1; Q62848; Arfgap1-stimulated ARF1 GTP hydrolysis, GDP FP detection; inhibition, % at 16.5 µM; 360,000 compounds, 0.26% hits;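 active = inhibition above a per-plate limit, mean inhibition of low control wells plus 3 SD, cut at about 25% in these data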;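 note: 0% = DMSO wells with enzyme and 100% = wells lacking Arfgap1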
Target sequence (Q62848 1-136 limits assumed): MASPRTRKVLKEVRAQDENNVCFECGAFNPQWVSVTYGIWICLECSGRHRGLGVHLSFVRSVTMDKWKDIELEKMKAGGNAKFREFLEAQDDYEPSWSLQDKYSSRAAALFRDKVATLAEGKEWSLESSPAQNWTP
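Repeats: one replicate per compound; assay system: rat Arfgap1 catalytic domain, aa 1-136; times: enzyme reaction 120 min at 25 °C after 20 min preincubation; detection: FP of antibody-bound GDP Alexa 633 tracer, ex 620/em 688 nm; benchmarks: high control wells lacking Arfgap1, low control full reaction with DMSO; reagent: human ARF1(Δ1-17)-GTP substrate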
IMP-1 inhibitor – blocks Pseudomonas aeruginosa IMP-1 metallo-beta-lactamase; purified IMP-1, nitrocefin hydrolysis, epi-absorbance fluorescence; inhibition, % at 5.6 µM; 290,000 compounds, 0.45% hits;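 active = inhibition above the mean plus 3 SD of all compounds in the same screening run, cut at about 4.5% in these data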;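 note: 0% = IMP-1 with DMSO and 100% = DMSO wells lacking enzyme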
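system = purified recombinant IMP-1 beta-lactamase | amount = 0.2 nM IMP-1, as dispensed | medium = HEPES buffer pH 7.1 with ZnSO4 and Brij 35 | times = 25 °C, 15 min preincubation, 25 min reaction | detection = plate fluorescence quenching by hydrolysis product, ex 480/em 530 nm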
VIM-2 inhibitor – inhibitors of Pseudomonas aeruginosa VIM-2 metallo-beta-lactamase. purified VIM-2, nitrocefin hydrolysis, epi-absorbance fluorescence. 290,000 compounds, 0.89% hits. inhibition, % at 5.6 µM;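 active = inhibition above the mean of all tested compounds plus 3 SD, cutoff set per screening run, cut at about 7.5% in these data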;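 note: red hydrolysis product quenches plate fluorescence so inhibitors raise well fluorescence; 0% = enzyme with DMSO and 100% = DMSO without enzyme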
ASAP1 GAP inh – inhibitors of human ASAP1 ArfGAP activity | ASAP1-stimulated ARF1 GTP hydrolysis, GDP FP detection | inhibition, % at 16.5 µM | 360,000 compounds, 0.19% hits | AID 624377; in the data active = inhibition above about 25%;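 note: 0% = vehicle with enzyme and substrate and 100% = no enzyme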
PHOSPHO1 block – inhibitors of human PHOSPHO1 phosphatase; inhibition, % at 13.3 µM; recombinant PHOSPHO1, absorbance phosphatase assay; 290,000 compounds, 1.1% hits; Q8TCT1; in the data active = inhibition above about 60%
Target sequence (Q8TCT1 whole entry, looked up): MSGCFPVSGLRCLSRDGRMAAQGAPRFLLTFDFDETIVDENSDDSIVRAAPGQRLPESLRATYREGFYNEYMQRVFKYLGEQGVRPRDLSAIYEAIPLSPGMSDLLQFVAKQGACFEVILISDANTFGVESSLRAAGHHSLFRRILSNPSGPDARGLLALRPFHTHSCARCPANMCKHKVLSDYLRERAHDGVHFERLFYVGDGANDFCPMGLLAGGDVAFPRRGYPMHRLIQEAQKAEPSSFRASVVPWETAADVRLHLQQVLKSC
VIM-2 confirm – VIM-2 inhibition, confirmation assay; purified VIM-2 enzyme, nitrocefin absorbance; inhibition, % at 5.6 µM; 200 compounds, 73% hits; shares compounds with IMP-1 inhibitor; in the data active = inhibition above about 8%;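 note: 0% = enzyme with vehicle and 100% = no enzyme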
TEM-1 inh 2 – blocks E. coli TEM-1 beta-lactamase, VIM-2 IMP-1 counter-screen | shares compounds with IMP-1 inhibitor | nitrocefin absorbance inhibition | inhibition, % at 5.6 µM | 200 compounds, 50% hits; in the data active = inhibition above about 0.66%
Target sequence (P62593 whole entry, looked up): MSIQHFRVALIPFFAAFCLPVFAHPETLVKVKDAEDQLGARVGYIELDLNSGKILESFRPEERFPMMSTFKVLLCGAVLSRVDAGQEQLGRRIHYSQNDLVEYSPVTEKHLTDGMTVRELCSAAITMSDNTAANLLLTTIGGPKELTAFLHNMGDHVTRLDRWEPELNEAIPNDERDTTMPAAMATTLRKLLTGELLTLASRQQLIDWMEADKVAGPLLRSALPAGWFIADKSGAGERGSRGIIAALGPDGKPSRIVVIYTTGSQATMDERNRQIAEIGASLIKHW
IMP-1 confirm – confirmation of P. aeruginosa IMP-1 metallo-beta-lactamase inhibitors; shares compounds with IMP-1 inhibitor; inhibition, % at 5.6 µM; purified IMP-1 enzyme, absorbance substrate hydrolysis; AID 2189; 200 compounds, 60% hits; in the data active = inhibition above about 4.9%;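 note: 0% = enzyme with vehicle and 100% = vehicle without enzyme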
Numbers without * were called inactive; ? = inconclusive; . = no result given.

SMILES | Calb FLC | ARFGAP1 inhibitor | IMP-1 inhibitor | VIM-2 inhibitor | ASAP1 GAP inh | PHOSPHO1 block | VIM-2 confirm | TEM-1 inh 2 | IMP-1 confirm
CSc1ncccc1C(=O)N1CCC1(C)C(=O)NC(C)C (configuration not stated) | . | -5 | . | . | 4 | . | . | . | .
COC(=O)c1[nH]c2ccc(C)cc2c1NC(=O)CCN1CCN(C2CCCCC2)CC1 | -7 | . | -1 | -3 | . | -62 | . | . | .
Nc1ccc(-c2c3ccc(=O)cc-3oc3cc(O)ccc23)cc1C(=O)O | -6 | 12 | 51* | 70* | -3 | 40 | 59* | 62* | 42*
Nc1cccc(N2C(=O)c3cccc4c(N)ccc(c34)C2=O)c1 | . | 10 | 18* | 22* | 7 | 35 | 18* | 21* | 14*
CCCCn1c(=O)[nH]c2nc3cc(N)ccc3nc2c1=O | . | 2 | 17* | 19* | 1 | 4 | 22* | 31* | 18*
CN1CCS/C1=C/C=C1\SC(=S)N(CC(=O)O)C1=O | 0 | 9 | 6.8* | 9.6* | -7 | 21 | 8 | -7 | 2
CC(C)(C)C1C=C(Sc2ccccc2)C(=O)O1 (configuration not stated) | -1 | -4 | 51* | 8.8* | 1 | 23 | -1 | -3 | 15*
CC(=O)Oc1cc2cccc(OC(C)=O)c(=O)c2c(OC(C)=O)c1OC(C)=O | 48 | . | 8.9* | 7 | . | 28 | 2 | -3 | -2
CC1(C(=O)NS(=O)(=O)C2CC2)CCCN(C(=O)c2ccc(F)cc2Cl)C1 (configuration not stated) | . | -2 | . | . | -23 | . | . | . | .
O=S1(=O)N[C@@H](Cc2ccccc2)COc2cc(NCCCN3CCOCC3)ccc21 | . | 2 | . | . | -1 | . | . | . | .
O=c1c(-c2ccccc2)nc2ccccc2n1C(c1ccccc1)c1nc2ccccc2[nH]1 (configuration not stated) | . | 8 | . | . | 12 | . | . | . | .
Cc1cc2nnc(SCCCCN3C(=O)c4ccccc4C3=O)n2c2ccccc12 | . | . | -3 | -4 | . | 18 | . | . | .
CCOC(=O)Cn1nc(Cc2ccccc2)c2ccccc2c1=O | 1 | -14 | 1 | -1 | 7 | -7 | . | . | .
COCCNC(=S)Nc1ccc2nsnc2c1 | 32 | 18 | -4 | -3 | 21 | -6 | . | . | .
COCc1cc(N2CCN(C(=O)OC(C)(C)C)C[C@@H]2C)ccc1Br | . | -7 | . | . | -2 | . | . | . | .
Cc1cccc(N2C(=O)c3cccc4c(N)ccc(c34)C2=O)c1 | 5 | 14 | 25* | 21* | -2 | 17 | 21* | 31* | 19*
O=C(Cc1cccc2ccccc12)NN1C(=O)CSC1=S | 17 | -4 | 0 | -3 | -10 | 17 | . | . | .
CCCc1cc(C(N)=S)ccn1 | -23 | -7 | 4.8* | 8 | 4 | -15 | 3 | -1 | 0
CCc1ccccc1N1CSC2=C(C#N)C(c3cc(OC)c(OC)cc3OC)CC(=O)N2C1 (configuration not stated) | 9 | -12 | 3 | 2 | 8 | 6 | . | . | .
CCOC(=O)c1c(C)n(-c2ccc(C)cc2)c2c(C(C(C)=O)C(=O)O)c(Br)c(O)c(O)c12 (configuration not stated) | 28 | -11 | 5.4* | 7 | -13 | 40 | -1 | -5 | -4
CC(C)CCCCCCCCc1cccc(O)c1C(=O)O | . | . | . | . | -14 | . | . | . | .
Cc1[nH]c2ccccc2c1/C=C/c1cc[n+](C)cc1 | 104* | 10 | 9.0* | 10* | 2 | -88 | 17* | 0 | 3
CCN(CC)c1ccc2cc(C=O)c(=O)oc2c1 | 5 | 7 | 15* | 15* | -8 | -3 | 16* | 15* | 12*
CC(=O)c1cccc(CN2CCN(Cc3ccc(C)cc3)C(CCO)C2)c1 (configuration not stated) | 0 | 1 | 0 | 0 | 7 | 23 | . | . | .
CC1=CC2=NC(=O)/C(=C/c3coc4ccc(Cl)cc4c3=O)C(=N)N2O1 | 2 | 11 | 9.4* | 13* | -1 | 3 | 7.8* | -2 | 2
SMILES | Calb FLC | ARFGAP1 inhibitor | IMP-1 inhibitor | VIM-2 inhibitor | ASAP1 GAP inh | PHOSPHO1 block | VIM-2 confirm | TEM-1 inh 2 | IMP-1 confirm
O=C(O)Cn1cc(C(=S)N2CCCCC2)c2ccccc21 | -28 | 9 | 5.0* | 9.2* | 5 | -21 | -3 | -6 | -4
O=C(Nc1cccc(-c2cn3ccccc3n2)c1)c1ccccc1 | 23 | 8 | -2 | -1 | -13 | 12 | . | . | .
Cc1cccc(C(=O)NN2C(=O)C3C(c4ccccc4)C=CC(c4ccccc4)C3C2=O)c1 (configuration not stated) | -5 | -3 | 21* | 7 | 2 | 19 | 0 | -5 | 2
COC(=O)C(CC(C)C)N(Cc1ccc(Br)cc1)S(=O)(=O)CCl (configuration not stated) | . | -5 | . | . | 10 | . | . | . | .
CCOC(=O)C1(C)CCCN(C(=O)c2cccc(OC(F)(F)F)c2)C1 (configuration not stated) | . | 4 | . | . | 1 | . | . | . | .
O=C(NC1CC1)C1CCN(c2ncnc3c2sc2cccc(F)c23)CC1 | -1 | 11 | 5.1* | 14* | -2 | -12 | 28* | -6 | -1
COc1ccc(/C=C2\CCCc3c2nc2ccccc2c3C(=O)O)cc1OC | 0 | . | 17* | 16* | . | 2 | 23* | 39* | 19*
N#CC1=C(N)Oc2c(O)cc3ccccc3c2C1c1ccsc1 (configuration not stated) | 27 | -3 | 4.6* | 8.1* | 8 | 7 | 0 | -5 | -3
CCn1cc(/C=C/c2cc[n+](C)cc2)c2ccccc21 | 94* | 11 | 13* | 16* | 2 | -69 | 14* | 8.0* | 8.3*
COC(=O)C1=C(C)N(Cc2ccc(Br)cc2)C(=S)NC1c1cccc(Br)c1 (configuration not stated) | . | 2 | . | . | 4 | . | . | . | .
O=C(N[C@H](Cc1ccccc1)C(=O)N1CCN(Cc2ccccn2)CC1)[C@H]1O[C@@H](n2ccc(=O)[nH]c2=O)[C@H](O)[C@@H]1O | . | 0 | . | . | -8 | . | . | . | .
COCC(=O)N1CCN(C(=O)C(=O)c2cccc(C(F)(F)F)c2)CC1 | . | -1 | . | . | -1 | . | . | . | .
Cn1ccnc1SCC(=O)n1c2c(c3ccccc31)CCCC2 | -13 | -6 | 5.7* | 29* | 6 | 8 | 8.5* | -4 | -1
CCOc1ccc(/C=C2\CCCc3c2nc2ccccc2c3C(=O)O)cc1OC | 5 | . | 29* | 38* | . | 10 | 37* | 56* | 28*
